PGC1a acetyl inh = inhibitors of PGC1a acetylation signal, primary screen, cell-based, U2OS, AlphaScreen, inhibitor mode | inhibition, % at 15.6 µM | hit rate 0.17% among 350,000 | AlphaScreen anti-acetyl-lysine; with virally co-expressed GCN5 acetyltransferase;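 active means every replicate shows inhibition of at least 40%; inconclusive means mean inhibition at least 40% but some replicate below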;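 further: 0% = neutral control wells and 100% = positive control wells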
PAX8 inh HTS = inhibitors of PAX8-driven TPO luciferase reporter, primary screen, RMG-I cells, single concentration; SteadyGlo, 24 h; inhibition, % at 12.6 µM; hit rate 1.2% among 360,000;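 active means mean replicate inhibition at least 60% with every replicate also reaching 60%; inconclusive means only one of the two criteria is met; inactive means mean below 60% and not all replicates reaching 60%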;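 further: luciferase light reporting Pax8 driven TPO promoter activity; plate controls were median of neutral control wells for no effect and mitoxantrone controls for full effect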
FN deposit inh = inhibitors of fibronectin matrix deposition, primary screen, AH1F cells, Alexa488-fibronectin fluorescence, plate reader | hit rate 0.086% among 350,000 | AH1F fibroblasts, overnight | AID 743247, 2014 | inhibition, % at 12.6 µM;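 active means mean inhibition across replicates of 30% or more, regardless of how many single replicates reach that level; inconclusive means mean under 30% yet at least half of replicates reach 30%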;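 further: positive control wells lacked labelled fibronectin entirely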
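Material – AH1F fibroblast monolayer, labelled fibronectin deposition · Reagent – labelled fibronectin 24 nM · Timing – 1 h adhesion, overnight exposure · Measured by – fluorescence at 485 nm excitation, 525 nm emission · Read-out – inhibition of fibronectin deposition signal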
HIV Env fusion = inhibitors of HIV-1 Env-driven cell-cell fusion, primary screen, HeLa-JRFL effector, CEM21 target cells, luciferase. hit rate 1.1% among 360,000. AID 651610, 2012. inhibition, % at 12.3 µM;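 active means mean replicate inhibition score of at least 50 and every replicate individually at or above 50; inconclusive means only one of the two criteria met; inactive means mean below 50 and not all replicates reaching 50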;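 further: 0% = plate neutral controls and 100% = maraviroc near 300 nM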
EWS-Fli inh = EWS/Fli-driven NR0B1 reporter inhibitors, primary screen, A673 cells, NR0B1 luciferase, luminescence, MLPCN library; inhibition, % at 12.6 µM; hit rate 0.67% among 350,000; viability-normalised;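 active means mean inhibition of at least 50% after viability correction, with every replicate also passing that limit; inconclusive means mean reaches 50% but only one of two replicates passes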;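 further: firefly luciferase signal divided by Alamar Blue viability fluorescence both relative to DMSO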
FGF22 binding = binders of human FGF22 protein, primary screen, FGF22 synaptogenesis inhibitor project, biophysical, thermal shift, single point. recombinant FGF22 thermal shift, SYPRO orange fluorescence; percent of sucrose octasulfate shift, DMSO zero. hit rate 1.5% among 340,000. Fibroblast growth factor 22 (Homo sapiens), Q9HCT0. activity (Tm shift, normalised), % at 9.99 µM;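 active means mean Tm shift, scaled 0 neutral to 100 positive control, at about 1.3% or above, every replicate too, limit read from the data; inconclusive means no clear call, values can overlap the other calls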
Target sequence (Q9HCT0 whole entry, looked up): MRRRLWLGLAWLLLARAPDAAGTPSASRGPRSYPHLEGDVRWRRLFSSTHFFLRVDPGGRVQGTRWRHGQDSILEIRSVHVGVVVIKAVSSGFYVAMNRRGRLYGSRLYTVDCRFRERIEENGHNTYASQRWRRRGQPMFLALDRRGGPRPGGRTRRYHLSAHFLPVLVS
Starred values were filed as active, the others as inactive; u = inconclusive; x = no result given; ! = not confirmed by another sample; [ ] = dose if it differs, or a comment. Hits are enriched below; roughly 3.1% of the tested compounds scored in any of these assays.

SMILES | PGC1a acetyl inh | PAX8 inh HTS | FN deposit inh | HIV Env fusion | EWS-Fli inh | FGF22 binding
COc1cc(/C=C/C(=O)Nc2ccc(OC)c(S(=O)(=O)N3CCOCC3)c2)ccc1OC(F)F | -12 | 29 | -4 | x | 10 | 1.6*
COc1ccc(CN(C)C[C@@H]2OCCCC[C@@H](C)Oc3ccc(NC(=O)Nc4ccc(C(F)(F)F)cc4)cc3C(=O)N([C@@H](C)CO)C[C@@H]2C)cc1 | 22 | 86* | x | u | 70* | -1
Cc1ccccc1NC(=O)Nc1ccccc1C(=O)NCc1ccccc1 | -3 | x | x | x | x | x
C[C@@H]1CCCCO[C@@H](CN(C)C(=O)NC2CCCCC2)[C@@H](C)CN([C@H](C)CO)C(=O)c2cc(NS(=O)(=O)c3ccc(Cl)cc3)ccc2O1 | 10 | -20 | 0 | -53[16.7 µM] | 30 | 0
CC(C)CNC(=O)c1ccccc1NC(=O)c1ccccc1N(C)S(=O)(=O)c1ccccc1 | 4 | 8 | -9 | 78* | 12 | 0
COc1ccccc1C(=O)NCCNc1nc2cc(C)cc(C)c2cc1C#N | 8 | -7 | -1 | 10 | 2 | 0
CC(C)NC(=O)Nc1ccc2c(c1)C(=O)N([C@H](C)CO)C[C@@H](C)[C@H](CN(C)Cc1ccc(-c3ccccc3)cc1)O2 | 8 | 16 | x | 3[16.7 µM] | x | 0
Cc1noc(C)c1NC(=O)Nc1ccc2c(c1)CC(=O)N([C@H](C)CO)C[C@H](C)[C@@H](CN(C)Cc1ccc3c(c1)OCO3)O2 | -12 | -3 | x | -14[16.7 µM] | -2 | 0
COc1ccc(Cl)cc1C(=O)CSc1nnnn1C1CCCC1 | 12 | x | x | x | x | x
COC(=O)c1cnc(Oc2ccc(NC(=O)NC(=O)c3c(OC)cccc3OC)cc2)cc1C(F)(F)F | 1 | 73* | -8 | -128 | 52* | x
Cc1nn(-c2ccccc2)c2nc(N)c(C#N)c(-c3ccc(O)c(O)c3)c12 | -17 | 6 | 9 | 2 | 15 | 0
CNC[C@H]1Oc2cc(C#CC3(O)CCCC3)ccc2S(=O)(=O)N([C@H](C)CO)C[C@@H]1C | -11 | -7 | -1 | x | -3 | 0
O=C(N/N=C/c1ccc([N+](=O)[O-])cc1)c1cc2ccccc2o1 | 0 | 10 | -4 | 15 | 4 | 0
C=CC(=O)Nc1sc2c(c1C(N)=O)CCCC2 | x | 80* | 0 | 30 | -13 | 0
C[C@@H]1CCCCO[C@@H](CN(C)S(C)(=O)=O)[C@@H](C)CN([C@H](C)CO)C(=O)c2cc(NC(=O)Cc3ccccc3)ccc2O1 | -8 | -14 | x | 23[16.7 µM] | -9 | 0
O=C(N[C@H]1CC[C@H](CCNS(=O)(=O)Cc2ccccc2)O[C@H]1CO)c1ccc2c(c1)OCO2 | 3 | 6 | 9 | -8[16.7 µM] | -7 | 0
Cc1cc(/C=C2/C(=O)N(C)C(=S)N2C)ccc1N1CCCC1 | 6 | -19 | 1 | -49 | -86 | 43*
COCCCNC(=O)C[C@H]1C[C@@]2(C(=O)OC)C(=C[C@H](C(C)(C)C)O[C@@H]2C)N(CCC2=CCCCC2)C1=O | x | -5 | 3 | 60* | -4 | 0
COc1ccccc1NS(=O)(=O)c1ccc2oc(SCc3ccc(C#N)cc3)nc2c1 | x | 16 | 2 | 58* | x | x
NC(=O)c1sc2nc3c(c(-c4cccnc4)c2c1N)CCC3 | -5 | x | x | x | x | x
Cc1ccc(S(=O)(=O)n2cc(-c3ccccc3)c3ccccc32)cc1 | -14 | 52 | -2 | -164 | 60* | 0
C[C@H](CO)N1C[C@H](C)[C@@H](CN(C)C(=O)Nc2ccnc(N3CCOCC3)c2)OCc2cnnn2CCCC1=O | -6 | 91*! | 3 | -1 | 7 | 0
C[C@H]1CN([C@@H](C)CO)C(=O)c2c(c3ccccc3n2C)-c2ccccc2CO[C@H]1CN(C)Cc1ccc(Oc2ccccc2)cc1 | -15 | -16 | -7 | x | 11 | 1.3*
O=S1(=O)CCN(c2ccccc2CC(c2c[nH]c3ccccc23)c2c[nH]c3ccccc23)CC1 | 6 | 20 | 4 | 85* | 7 | 0
O=C1NC[C@@H](CCCCN2C[C@H](Cc3ccccc3)N(CC3CCCCC3)C(=O)C2=O)N(Cc2ccccc2)C1=O | x | 8 | 0 | -27 | 3 | 5.4*
SMILES | PGC1a acetyl inh | PAX8 inh HTS | FN deposit inh | HIV Env fusion | EWS-Fli inh | FGF22 binding
COc1cc(C(=O)N2CCN(c3ncnc4sc(C)c(C)c34)CC2)cc(OC)c1OC | -6 | x | 10 | 82* | x | x
COc1cccc(S(=O)(=O)Nc2ccc3c(c2)OC[C@@H](C)N(Cc2cc(F)ccc2F)C[C@@H](C)[C@H](OC)CN(C)C3=O)c1 | -12 | 23 | 2 | -18[16.7 µM] | 23 | 0
COCCn1c(C)cc(C(=O)CSc2nnc(C)s2)c1C | 8 | 75* | 2 | 63* | x | x
CCCCCCCCNC(=O)c1cccnc1SCC(=O)Nc1ccccc1OC | 5 | 23 | 4 | x | 3 | 39*
O=C(C[C@@H]1C[C@@H]2c3cc(NC(=O)Nc4ccc(C(F)(F)F)cc4)ccc3O[C@@H]2[C@@H](CO)O1)NCc1ccc(Cl)cc1 | -8 | 20 | x | 10[16.7 µM] | -2 | 0
CC1=NN(c2ccccc2)C(=O)/C1=C\c1cn(-c2ccccc2)nc1C | x | 5 | 1 | -4 | -4 | 0
C[C@@H]1CN([C@@H](C)CO)S(=O)(=O)c2ccc(C3=CCCC3)cc2O[C@H]1CN(C)C(=O)Nc1ccc2c(c1)OCO2 | -9 | -3 | -2 | -3[16.7 µM] | 15 | 0
Cc1noc(NS(=O)(=O)c2ccc(NC(=O)/C=C/c3ccccc3)cc2)c1C | 2 | 3 | -4 | -2 | -2 | 1.4*
C[C@H](CO)N1C[C@H](C)[C@@H](CN(C)S(C)(=O)=O)Oc2c(NC(=O)C3CCCCC3)cccc2C1=O | -8 | 5 | -2 | 21[16.7 µM] | -9 | 1
COCC(=O)N(C)C[C@@H]1Oc2ncc(C#Cc3ccccc3)cc2C(=O)N([C@@H](C)CO)C[C@@H]1C | -6 | x | 1 | 9[16.7 µM] | -11 | 0
CCOc1ccc(C(NC(=O)CC)c2c(O)ccc3ccccc23)cc1 (stereo unspecified) | -1 | 23 | 10 | 2 | 14 | 0
C[C@@]12C(=O)N(c3ccc(Br)cc3)C(=O)N1[C@@H]1c3ccccc3OC[C@@H]1[C@H]2c1ccccc1 | -21 | -5 | 2 | -21 | 3 | 1.5*
CO[C@@H]1CN(C)C(=O)c2ccc(NC(=O)c3ccc4c(c3)OCO4)cc2OC[C@H](C)N(CCC(F)(F)F)C[C@@H]1C | 10 | x | 4 | 14[16.7 µM] | 0 | 0
COc1cc(/C=N/NC(=O)c2ccc(O)cc2)ccc1OCC(=O)Nc1cccc([N+](=O)[O-])c1 | 52* | -59 | -5 | -21 | -65 | 0

Bioassay records from PubChem.
